Assay results of several laboratories.
CDK17: Cyclin-dependent kinase 17 (CDK17, Homo sapiens, UniProt Q00537)
CDK17 with cyclin Y: Cyclin-dependent kinase 17, with cyclin Y (CDK17, Homo sapiens, UniProt Q00537)

Compound | target | test | setting | endpoint | result
Cc1ccc(NC(=O)c2ccnc(C(F)(F)F)c2)cc1-c1cc(OCCO)nc(N2CCOCC2)c1 | CDK17 | binding, competition with immobilised ligand | 1 µM | remaining binding | 98%
COc1ccc2oc(-c3ccc4nc(N)oc4c3)c/c(=N\c3ccccc3NC(=O)CCN)c2c1 | CDK17 with cyclin Y | binding | 1 µM | remaining binding | 100%
CC(C)S(=O)(=O)c1ccc2nccc(Nc3ccc4sc(C5CCCC5)nc4c3)c2c1 | CDK17 with cyclin Y | enzyme activity, inhibitor | 1 µM | activity vs control | 111%
CO[C@@H]1[C@H](N(C)C(=O)c2ccccc2)C[C@H]2O[C@]1(C)n1c3ccccc3c3c4c(c5c6ccccc6n2c5c31)C(=O)NC4 | CDK17 | enzyme activity, inhibitor | 1 µM | inhibition | 0%
C[C@H]1CC[C@H](n2c3cnccc3c3cnc(Nc4ccc5c(n4)CCN(C(=O)CO)C5)nc32)CC1 | CDK17 | binding, competition with immobilised ligand | 1 µM | remaining binding | 24%
CC#CC(=O)N1CCC[C@H]1c1nc(-c2ccc(C(=O)Nc3ccccn3)cc2)c2c(N)nccn12 | CDK17 | enzyme activity, inhibitor | 1 µM | inhibition | 0%
Cc1cc(O)c(-c2ccc([C@@H](C)CN(C)C)cc2)c2c1[nH]c(=O)c1sccc12 | CDK17 | enzyme activity, inhibitor | 0.1 µM | inhibition | 2.42%
CCCCC(=O)Nc1ccc(-c2ccc3ncn(CCC)c(=O)c3c2)cn1 | CDK17 | binding, competition with immobilised ligand | 0.5 µM | remaining binding | 100%
